Measured values gathered from unrelated publications.
Each line is one published result; the experiments were not run side by side.
Cell line: SK-MEL-5
Read-out: cell growth or viability

`O=C1NC(=NCc2cccs2)S/C1=C\c1ccc2ncccc2c1` has an IC50 of over 10000 nM.
`Cc1ncsc1-c1ccc(CNC(=O)[C@@H]2C[C@H](O)CN2C(=O)[C@@H](NC(=O)C2(F)CC2)C(C)(C)C)c(OCCc2ccc(CN3CCN(c4cc(-c5ccccc5O)nnc4N)CC3)cc2)c1` gave an IC50 of 540 nM (ATP luminescence; 7 days).
For `O=C1NCCc2[nH]c(-c3ccncc3)cc21`, the IC50 was over 10000 nM.
`COc1cc(-c2ccc(-c3ccc(C(=N)N)nc3)s2)cc(OC)c1OC` has a GI50 of 1670 nM (SRB).
For `COc1ccccc1/C=C/C(=O)c1ccc(OC)c(S(N)(=O)=O)c1`, the GI50 was 3900 nM (SRB; 48 h).
The GI50 of `COc1cccc(Oc2ccccc2NC(=O)CNC(=O)c2cccc3ccccc23)c1` is reported as 219 nM (SRB; 48 h).
The GI50 of `COc1ccc(-c2ccc(-c3ccc(C(=N)N)nc3)s2)cc1` is reported as 1790 nM (SRB).
For `COc1ccc(C(=O)/C=C/c2cccnc2)cc1S(N)(=O)=O`, the GI50 was 14800 nM (SRB; 48 h).
